In ChEMBL document CHEMBL4689842, “EUbOPEN Chemogenomics Library wave 1” (2021):
Several values for one entry are separate records, joined by “and”; a condition that tells them apart may be missing. Equal entries are not always repeated.

How the values were obtained:
Assay type in all cases: toxicity, cell-based
Fibroblast = test: Multiplex assay against human fibroblast; details: 1 µM, compound concentration 1 uM
Summary of the method: (§1)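 Live cells were stained at seeding with Hoechst33342, BioTracker Green Microtubule Cytoskeleton Dye, MitoTracker Red and Annexin V Alexa Fluor 680, then imaged on a CQ1 microscope at 37°C and 5% CO2 after compound addition. CellPathfinder machine-learning gating split cells into Hoechst high-intensity objects or normal cells. Normal cells were split into healthy, pyknosed or fragmented nuclei, and pyknosed cells into mitotic or apoptotic. Tubulin, mitochondrial-mass and membrane-permeability phenotypes are per cents of healthy-nucleus cells.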

U2OS = test: Multiplex assay against U2OS; details: human, 1 µM, compound concentration 1 uM; summary of the method: as §1
HEK-293T = test: Incucyte cell viability with HEK293T; details: human, 10 µM, compound concentration 10 uM; also: filed as whole numbers so only -1 and 0 and 1 occur

## CN([C@@H](Cc1ccc(OS(=O)(=O)c2cccc3cnccc23)cc1)C(=O)N1CCN(c2ccccc2)CC1)S(=O)(=O)c1cccc2cnccc12
Fibroblast; 12 h, replicate 2
  Population Normal (%): 69% and 58%
  Population Pyknosed Nuclei (%): 6% and 14%
  Population Tubulin-Different-Phenotype (%): 82% and 80%
  Total Cell Count: 84 and 58
Fibroblast; 24 h, replicate 1
  Population Apoptotic (%): 66% and 59%
  Population Fragmented Nuclei (%): 23% and 30%
  Population Healthy Nuclei (%): 61% and 59%
  Population Hoechst High Intensity Objects (%): 15% and 13%
  Population Membrane Permeable-Phenotype (%): 30% and 21%
  Population Mitotic Cells (%): 33% and 40%
  Population Normal (%): 84% and 86%
  Population Pyknosed Nuclei (%): 15% and 10%
  Population Tubulin-Different-Phenotype (%): 70% and 47%
  Total Cell Count: 184 and 365
Fibroblast; 24 h, replicate 2
  Population Fragmented Nuclei (%): 76% and 52%
  Population Healthy Nuclei (%): 14% and 38%
  Population Hoechst High Intensity Objects (%): 33% and 25%
  Population Membrane Permeable-Phenotype (%): 40% and 25%
  Population Mitochondria Different-Phenotype (%): 40% and 33%
  Population Normal (%): 66% and 74%
  Population Pyknosed Nuclei (%): 8% and 9%
  Population Tubulin-Different-Phenotype (%): 60% and 91%
  Total Cell Count: 51 and 85
U2OS; 12 h, replicate 1
  Population Apoptotic (%): 52% and 61%
  Population Fragmented Nuclei (%): 3% and 2%
  Population Healthy Nuclei (%): 83% and 89%
  Population Hoechst High Intensity Objects (%): 1%
  Population Membrane Permeable-Phenotype (%): 38% and 75%
  Population Mitochondria Different-Phenotype (%): 32% and 23%
  Population Mitotic Cells (%): 47% and 38%
  Population Normal (%): 98%
  Population Pyknosed Nuclei (%): 12% and 7%
  Population Tubulin-Different-Phenotype (%): 99%
  Total Cell Count: 150 and 181
U2OS; 12 h, replicate 2
  Population Apoptotic (%): 25% and 40%
  Population Fragmented Nuclei (%): 16% and 6%
  Population Healthy Nuclei (%): 74% and 79%
  Population Hoechst High Intensity Objects (%): 13% and 15%
  Population Membrane Permeable-Phenotype (%): 33% and 69%
  Population Mitochondria Different-Phenotype (%): 46% and 45%
  Population Mitotic Cells (%): 75% and 60%
  Population Normal (%): 86% and 84%
  Population Pyknosed Nuclei (%): 9% and 13%
  Population Tubulin-Different-Phenotype (%): 100%
  Total Cell Count: 104 and 101
U2OS; 24 h, replicate 1
  Population Apoptotic (%): 69% and 58%
  Population Fragmented Nuclei (%): 4% and 5%
  Population Healthy Nuclei (%): 75% and 73%
  Population Hoechst High Intensity Objects (%): 2% and 1%
  Population Membrane Permeable-Phenotype (%): 25% and 68%
  Population Mitochondria Different-Phenotype (%): 55%
  Population Mitotic Cells (%): 30% and 41%
  Population Normal (%): 97% and 98%
  Population Pyknosed Nuclei (%): 20% and 21%
  Population Tubulin-Different-Phenotype (%): 98% and 99%
  Total Cell Count: 154 and 198
U2OS; 24 h, replicate 2
  Population Apoptotic (%): 57% and 53%
  Population Fragmented Nuclei (%): 15% and 12%
  Population Healthy Nuclei (%): 68%
  Population Hoechst High Intensity Objects (%): 12% and 9%
  Population Membrane Permeable-Phenotype (%): 32% and 54%
  Population Mitochondria Different-Phenotype (%): 62% and 70%
  Population Mitotic Cells (%): 42% and 46%
  Population Normal (%): 87% and 90%
  Population Pyknosed Nuclei (%): 15%
  Population Tubulin-Different-Phenotype (%): 100%
  Total Cell Count: 99 and 102
HEK-293T; 0 h, replicate number 2, timepoint 0 hours
  Growth Rate: 1
HEK-293T; 6 h, replicate number 1, timepoint 6 hours
  Growth Rate: 0
HEK-293T; 12 h, replicate number 1, timepoint 12 hours
  Growth Rate: 0
HEK-293T; 18 h, replicate number 1, timepoint 18 hours
  Growth Rate: 0
HEK-293T; 24 h, replicate number 1, timepoint 24 hours
  Growth Rate: 0
